ChEMBL document CHEMBL1153988 (J Med Chem, 2009)

Tests used:
Mus musculus [1] = assay: Teratogenic effect in VPA-induced SWV mouse assessed as fetuses with neural tube deffects at 301 mg/kg, ip administered on morning of day 8 of gestation; format: toxicity, organism-based; set-up: dose 301 mg/kg, route intraperitoneal; conditions: in vivo
Summary of the method: (§1)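 Inbred SWV mouse strain, highly susceptible to valproate-induced neural tube defects. Each pregnant dam received a single ip injection on gestation day 8.5. Test compounds spanned 1.8-4.2 mmol/kg, the reference drug was given as its sodium salt, and controls received 25% aqueous Cremophor EL. Groups were compared by Fisher's exact test (p < 0.05).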

Mus musculus [2] = assay: Teratogenic effect in SWV mouse assessed as number of litters at 600 mg/kg, ip administered on morning of day 8 of gestation; format: toxicity, organism-based; set-up: dose 600 mg/kg, route intraperitoneal; conditions: in vivo; summary of the method: as §1
Mus musculus [3] = assay: Teratogenic effect in SWV mouse assessed as dead fetuses at 600 mg/kg, ip administered on morning of day 8 of gestation; format: toxicity, organism-based; set-up: dose 600 mg/kg, route intraperitoneal; conditions: in vivo
Mus musculus [4] = assay: Teratogenic effect in SWV mouse assessed as number of implants at 301 mg/kg, ip administered on morning of day 8 of gestation; format: toxicity, organism-based; set-up: dose 301 mg/kg, route intraperitoneal; conditions: in vivo; summary of the method: as §1
Mus musculus [5] = assay: Teratogenic effect in SWV mouse assessed as resorptions at 301 mg/kg, ip administered on morning of day 8 of gestation; format: toxicity, organism-based; set-up: dose 301 mg/kg, route intraperitoneal; conditions: in vivo; summary of the method: as §1
Mus musculus [6] = assay: Teratogenic effect in SWV mouse assessed as number of litters at 301 mg/kg, ip administered on morning of day 8 of gestation; format: toxicity, organism-based; set-up: dose 301 mg/kg, route intraperitoneal; conditions: in vivo; summary of the method: as §1
Mus musculus [7] = assay: Teratogenic effect in SWV mouse assessed as resorptions at 600 mg/kg, ip administered on morning of day 8 of gestation; format: toxicity, organism-based; set-up: dose 600 mg/kg, route intraperitoneal; conditions: in vivo; summary of the method: as §1
Mus musculus [8] = assay: Anticonvulsant activity in ip dosed CF1 albino mouse assessed as protection against 44 mA-current-induced seizure by 6Hz psychomotor seizure test; format: functional
Summary of the method: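 In the 6 Hz psychomotor seizure test, male CF no. 1 albino mice (18-25 g) received the compound ip in 0.5% methylcellulose. Stimulation was at 32 or 44 mA. Doses were varied to give 3-4 points between 0% and 100% protection, and ED50 with 95% confidence interval came from probit analysis.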

Mus musculus [9] = assay: Teratogenic effect in SWV mouse assessed as number of implants at 452 mg/kg, ip administered on morning of day 8 of gestation; format: toxicity, organism-based; set-up: dose 452 mg/kg, route intraperitoneal; conditions: in vivo; summary of the method: as §1
Mus musculus [10] = assay: Teratogenic effect in SWV mouse assessed as dead fetuses at 452 mg/kg, ip administered on morning of day 8 of gestation; format: toxicity, organism-based; set-up: dose 452 mg/kg, route intraperitoneal; conditions: in vivo
Mus musculus [11] = assay: Teratogenic effect in SWV mouse assessed as number of litters at 452 mg/kg, ip administered on morning of day 8 of gestation; format: toxicity, organism-based; set-up: dose 452 mg/kg, route intraperitoneal; conditions: in vivo; summary of the method: as §1
Mus musculus [12] = assay: Teratogenic effect in SWV mouse assessed as live fetuses at 301 mg/kg, ip administered on morning of day 8 of gestation; format: toxicity, organism-based; set-up: dose 301 mg/kg, route intraperitoneal; conditions: in vivo; summary of the method: as §1
Mus musculus [13] = assay: Teratogenic effect in SWV mouse assessed as live fetuses at 600 mg/kg, ip administered on morning of day 8 of gestation; format: toxicity, organism-based; set-up: dose 600 mg/kg, route intraperitoneal; conditions: in vivo; summary of the method: as §1
Rattus norvegicus = assay: Anticonvulsant activity in po dosed albino Sprague-Dawley rat assessed as protection against scMet-induced seizures; format: functional
Summary of the method: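 Male Sprague-Dawley albino rats (100-150 g) were dosed orally in 0.5% methylcellulose and tested by MES or by sc pentylenetetrazol (2.82% in 0.9% saline). Doses were varied to give 3-4 points between 0% and 100% protection. ED50 and 95% confidence intervals came from probit analysis.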

Mus musculus [14] = assay: Teratogenic effect in SWV mouse assessed as dead fetuses at 301 mg/kg, ip administered on morning of day 8 of gestation; format: toxicity, organism-based; set-up: dose 301 mg/kg, route intraperitoneal; conditions: in vivo
Mus musculus [15] = assay: Teratogenic effect in SWV mouse assessed as live fetuses at 452 mg/kg, ip administered on morning of day 8 of gestation; format: toxicity, organism-based; set-up: dose 452 mg/kg, route intraperitoneal; conditions: in vivo; summary of the method: as §1
Mus musculus [16] = assay: Teratogenic effect in SWV mouse assessed as number of implants at 600 mg/kg, ip administered on morning of day 8 of gestation; format: toxicity, organism-based; set-up: dose 600 mg/kg, route intraperitoneal; conditions: in vivo; summary of the method: as §1
Mus musculus [17] = assay: Teratogenic effect in SWV mouse assessed as resorptions at 452 mg/kg, ip administered on morning of day 8 of gestation; format: toxicity, organism-based; set-up: dose 452 mg/kg, route intraperitoneal; conditions: in vivo; summary of the method: as §1
Mus musculus [18] = assay: Anticonvulsant activity in CF1 albino mouse assessed as protection against maximal electroshock-induced seizures at 450 mg/kg, ip after 0.5 hrs; format: functional, organism-based; set-up: dose 450 mg/kg
Summary of the method: (§2)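 Adult male CF no. 1 albino mice (18-25 g). Test compound suspended in 0.5% methylcellulose and given intraperitoneally at 0.01 mL/g body weight. Maximal electroshock challenge at the stated time. Read-out is the number of animals protected over the number tested; neurotoxicity is scored in parallel.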

Mus musculus [19] = assay: Neurotoxicity in CF1 albino mouse at 50 mg/kg, ip after 4 hrs; format: toxicity, organism-based; set-up: dose 50 mg/kg, route intraperitoneal; conditions: in vivo
Summary of the method: (§3)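 Male CF no. 1 albino mice (18-25 g) received a single ip dose as a suspension in 0.5% methylcellulose. The read-out was the number of animals showing neurotoxicity (minimal motor impairment) over the number tested.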

Mus musculus [20] = assay: Anticonvulsant activity in CF1 albino mouse assessed as protection against maximal electroshock-induced seizures at 50 mg/kg, ip after 0.5 hrs; format: functional, organism-based; set-up: dose 50 mg/kg; summary of the method: as §2
Mus musculus [21] = assay: Anticonvulsant activity in CF1 albino mouse assessed as protection against maximal electroshock-induced seizures at 150 mg/kg, ip after 0.5 hrs; format: functional, organism-based; set-up: dose 150 mg/kg; summary of the method: as §2
Mus musculus [22] = assay: Anticonvulsant activity in CF1 albino mouse assessed as protection against scMet-induced seizures at 150 mg/kg, ip after 0.5 hrs; format: functional, organism-based; set-up: dose 150 mg/kg
Summary of the method: (§4)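 Adult male CF no. 1 albino mice (18-25 g) dosed intraperitoneally with compound suspended in 0.5% methylcellulose (0.01 mL/g). Convulsant challenge given subcutaneously as a 0.85% pentylenetetrazol solution in 0.9% saline. Read-out is animals protected over animals tested, with neurotoxicity scored in parallel.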

Mus musculus [23] = assay: Anticonvulsant activity in CF1 albino mouse assessed as protection against scMet-induced seizures at 450 mg/kg, ip after 4 hrs; format: functional, organism-based; set-up: dose 450 mg/kg; summary of the method: as §4
Mus musculus [24] = assay: Neurotoxicity in CF1 albino mouse at 150 mg/kg, ip after 0.5 hrs; format: toxicity, organism-based; set-up: dose 150 mg/kg, route intraperitoneal; conditions: in vivo; summary of the method: as §3
Mus musculus [25] = assay: Anticonvulsant activity in CF1 albino mouse assessed as protection against maximal electroshock-induced seizures at 50 mg/kg, ip after 4 hrs; format: functional, organism-based; set-up: dose 50 mg/kg; summary of the method: as §2
Mus musculus [26] = assay: Anticonvulsant activity in CF1 albino mouse assessed as protection against scMet-induced seizures at 50 mg/kg, ip after 0.5 hrs; format: functional, organism-based; set-up: dose 50 mg/kg; summary of the method: as §4
Mus musculus [27] = assay: Neurotoxicity in CF1 albino mouse at 150 mg/kg, ip after 4 hrs; format: toxicity, organism-based; set-up: dose 150 mg/kg, route intraperitoneal; conditions: in vivo; summary of the method: as §3
Mus musculus [28] = assay: Neurotoxicity in CF1 albino mouse at 50 mg/kg, ip after 0.5 hrs; format: toxicity, organism-based; set-up: dose 50 mg/kg, route intraperitoneal; conditions: in vivo; summary of the method: as §3
Mus musculus [29] = assay: Anticonvulsant activity in CF1 albino mouse assessed as protection against scMet-induced seizures at 450 mg/kg, ip after 0.5 hrs; format: functional, organism-based; set-up: dose 450 mg/kg; summary of the method: as §4
Mus musculus [30] = assay: Anticonvulsant activity in CF1 albino mouse assessed as protection against maximal electroshock-induced seizures at 150 mg/kg, ip after 4 hrs; format: functional, organism-based; set-up: dose 150 mg/kg; summary of the method: as §2
Mus musculus [31] = assay: Anticonvulsant activity in CF1 albino mouse assessed as protection against maximal electroshock-induced seizures at 450 mg/kg, ip after 4 hrs; format: functional, organism-based; set-up: dose 450 mg/kg; summary of the method: as §2
Mus musculus [32] = assay: Anticonvulsant activity in CF1 albino mouse assessed as protection against scMet-induced seizures at 150 mg/kg, ip after 4 hrs; format: functional, organism-based; set-up: dose 150 mg/kg; summary of the method: as §4
Mus musculus [33] = assay: Anticonvulsant activity in CF1 albino mouse assessed as protection against scMet-induced seizures at 50 mg/kg, ip after 4 hrs; format: functional, organism-based; set-up: dose 50 mg/kg; summary of the method: as §4
Mus musculus [34] = assay: Neurotoxicity in CF1 albino mouse at 450 mg/kg, ip after 4 hrs; format: toxicity, organism-based; set-up: dose 450 mg/kg, route intraperitoneal; conditions: in vivo; summary of the method: as §3
Mus musculus [35] = assay: Neurotoxicity in CF1 albino mouse at 450 mg/kg, ip after 0.5 hrs; format: toxicity, organism-based; set-up: dose 450 mg/kg, route intraperitoneal; conditions: in vivo; summary of the method: as §3

CCCC(CCC)C(=O)O [VALPROIC ACID]
Activity (Mus musculus [1]): 1.5% | Activity (Mus musculus [2]): 13 | Activity (Mus musculus [3]): 10.7% | Activity (Mus musculus [4]): 154 | Activity (Mus musculus [5]): 11% | Activity (Mus musculus [6]): 12 | Activity (Mus musculus [7]): 7.6% | ED50 (Mus musculus [8]): 310 mg/kg | Activity (Mus musculus [9]): 160 | Activity (Mus musculus [10]): 0.6% | Activity (Mus musculus [11]): 13 | Activity (Mus musculus [12]): 86.4% | Activity (Mus musculus [13]): 81.7% | ED50 (Rattus norvegicus): 646 mg/kg | Activity (Mus musculus [14]): 2.6% | Activity (Mus musculus [15]): 88.1% | Activity (Mus musculus [16]): 131 | Activity (Mus musculus [17]): 11.3%

CC1(C)C(C)(C)C1(Br)C(=O)O
Activity (Mus musculus [18]): Non-toxic | Activity (Mus musculus [19]): Non-toxic | Activity (Mus musculus [20]): Non-toxic | Activity (Mus musculus [21]): Non-toxic | Activity (Mus musculus [22]): Non-toxic | Activity (Mus musculus [23]): Non-toxic | Activity (Mus musculus [24]): Non-toxic | Activity (Mus musculus [25]): Non-toxic | Activity (Mus musculus [26]): Non-toxic | Activity (Mus musculus [27]): Non-toxic | Activity (Mus musculus [28]): Non-toxic | Activity (Mus musculus [29]): Non-toxic | Activity (Mus musculus [30]): Non-toxic | Activity (Mus musculus [31]): Non-toxic | Activity (Mus musculus [32]): Non-toxic | Activity (Mus musculus [33]): Non-toxic | Activity (Mus musculus [34]): Non-toxic | Activity (Mus musculus [35]): Non-toxic
